Data set [1] deals with T1, Histone-lysine N-methyltransferase, H3 lysine-79 specific (Homo sapiens, UniProt Q8TEK3). The data set can be described thus: Inhibition of DOT1L (2 to 416 residues) (unknown origin) using biotinylated nucleosomes as substrate preincubated for 30 mins followed by substrate addition in presence of [3H-Me]SAM by scintillation proximity assay. On the technique in general: Scintillation proximity formats need no separation of bound from free tracer.

Data set [2] can be described thus: Permeability of compound by HDM-PAMPA assay. In kind it is ADME. Background: The PAMPA barrier holds no transporters, so it reflects passive diffusion.
The target of data set [3] is T1, Histone-lysine N-methyltransferase, H3 lysine-79 specific. In words: Inhibition of DOT1L in human MOLM13 cells assessed as suppression of HoxA9 gene after 72 hrs by luciferase reporter gene assay. Type of data set: cell-based.
The subject of the next data set is MV4-11. In words: Antiproliferative activity against human MV4-11 cells harboring MLL-AF4 treated for 6 hrs measured after 8 days by Celltiter-Glo reagent based assay. In kind it is functional, cell-based. For orientation: Cellular ATP, detected with luciferase, serves as a proxy for viable cell number.
Data set [4] concerns the target T1, Histone-lysine N-methyltransferase, H3 lysine-79 specific. In words: Inhibition of DOT1L in human HeLa cells assessed as reduction in H3K79me2 level after 72 hrs by ELISA. In kind it is cell-based.
Data set [5] can be described thus: AUC (0 to infinity) in Sprague-Dawley rat at 15 mg/kg, po administered via gastric intubation by LC-MS/MS analysis. Type of data set: ADME, organism-based. On the set-up: dose 15 mg/kg, route oral, time infinity. The conditions noted are these: in vivo. The procedure, abridged: (§1)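 Oral dosing was given to male Sprague Dawley rats as a suspension at 15 mg/kg. Total blood concentrations were sampled over time to give Cmax, Tmax and AUC0-inf. Oral bioavailability was calculated at this dose.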

Data set [6] can be described thus: Drug level in Sprague-Dawley rat blood at 15 mg/kg, po administered via gastric intubation up to 24 hrs by LC-MS/MS analysis. Type of data set: ADME, organism-based. Conditions: in vivo; call rule not given here. The method, boiled down:
as §1

Data set [7] is described as follows: Volume of distribution in Sprague-Dawley rat at 1 mg/kg, iv administered as bolus dose measured up to 48 hrs by LC-MS/MS analysis. In kind it is ADME, organism-based. Conditions: in vivo. The procedure, abridged:
(§2)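 Male Sprague Dawley rats received a single intravenous bolus at 1 mg/kg. Total blood concentrations were followed over time. Clearance, volume of distribution, half-life and AUC0-inf were derived from the blood profile.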

Data set [8] in a line: Half life in Sprague-Dawley rat at 1 mg/kg, iv administered as bolus dose by LC-MS/MS analysis. Conditions: in vivo. In kind it is ADME, organism-based. The procedure, abridged: as §2
Data set [9] in a line: Cmax in Sprague-Dawley rat at 15 mg/kg, po administered via gastric intubation measured up to 48 hrs by LC-MS/MS analysis. On the set-up: dose 15 mg/kg, route oral. In kind it is ADME, organism-based. The conditions noted are these: in vivo. The procedure, abridged:
as §1

A short description of data set [10]: Clearance in Sprague-Dawley rat at 1 mg/kg, iv administered as bolus dose measured up to 48 hrs by LC-MS/MS analysis. In kind it is ADME, organism-based. The conditions noted are these: in vivo. The procedure, abridged: as §2
The nature of data set [11]: AUC (0 to infinity) in Sprague-Dawley rat at 1 mg/kg, iv administered as bolus dose by LC-MS/MS analysis. Type of data set: ADME, organism-based. Details: dose 1 mg/kg, route intravenous, time infinity. The conditions noted are these: in vivo. The method, boiled down: as §2
A short description of data set [12]: Tmax in Sprague-Dawley rat at 15 mg/kg, po administered via gastric intubation by LC-MS/MS analysis. Type of data set: ADME, organism-based. Conditions: in vivo. The method, boiled down: as §1
A short description of data set [13]: Oral bioavailability in Sprague-Dawley rat at 15 mg/kg administered via gastric intubation measured up to 48 hrs by LC-MS/MS analysis. In kind it is ADME, organism-based. The conditions noted are these: in vivo. The procedure, abridged:
as §1

T1 sequence (Q8TEK3 whole entry, the tested form may be a part): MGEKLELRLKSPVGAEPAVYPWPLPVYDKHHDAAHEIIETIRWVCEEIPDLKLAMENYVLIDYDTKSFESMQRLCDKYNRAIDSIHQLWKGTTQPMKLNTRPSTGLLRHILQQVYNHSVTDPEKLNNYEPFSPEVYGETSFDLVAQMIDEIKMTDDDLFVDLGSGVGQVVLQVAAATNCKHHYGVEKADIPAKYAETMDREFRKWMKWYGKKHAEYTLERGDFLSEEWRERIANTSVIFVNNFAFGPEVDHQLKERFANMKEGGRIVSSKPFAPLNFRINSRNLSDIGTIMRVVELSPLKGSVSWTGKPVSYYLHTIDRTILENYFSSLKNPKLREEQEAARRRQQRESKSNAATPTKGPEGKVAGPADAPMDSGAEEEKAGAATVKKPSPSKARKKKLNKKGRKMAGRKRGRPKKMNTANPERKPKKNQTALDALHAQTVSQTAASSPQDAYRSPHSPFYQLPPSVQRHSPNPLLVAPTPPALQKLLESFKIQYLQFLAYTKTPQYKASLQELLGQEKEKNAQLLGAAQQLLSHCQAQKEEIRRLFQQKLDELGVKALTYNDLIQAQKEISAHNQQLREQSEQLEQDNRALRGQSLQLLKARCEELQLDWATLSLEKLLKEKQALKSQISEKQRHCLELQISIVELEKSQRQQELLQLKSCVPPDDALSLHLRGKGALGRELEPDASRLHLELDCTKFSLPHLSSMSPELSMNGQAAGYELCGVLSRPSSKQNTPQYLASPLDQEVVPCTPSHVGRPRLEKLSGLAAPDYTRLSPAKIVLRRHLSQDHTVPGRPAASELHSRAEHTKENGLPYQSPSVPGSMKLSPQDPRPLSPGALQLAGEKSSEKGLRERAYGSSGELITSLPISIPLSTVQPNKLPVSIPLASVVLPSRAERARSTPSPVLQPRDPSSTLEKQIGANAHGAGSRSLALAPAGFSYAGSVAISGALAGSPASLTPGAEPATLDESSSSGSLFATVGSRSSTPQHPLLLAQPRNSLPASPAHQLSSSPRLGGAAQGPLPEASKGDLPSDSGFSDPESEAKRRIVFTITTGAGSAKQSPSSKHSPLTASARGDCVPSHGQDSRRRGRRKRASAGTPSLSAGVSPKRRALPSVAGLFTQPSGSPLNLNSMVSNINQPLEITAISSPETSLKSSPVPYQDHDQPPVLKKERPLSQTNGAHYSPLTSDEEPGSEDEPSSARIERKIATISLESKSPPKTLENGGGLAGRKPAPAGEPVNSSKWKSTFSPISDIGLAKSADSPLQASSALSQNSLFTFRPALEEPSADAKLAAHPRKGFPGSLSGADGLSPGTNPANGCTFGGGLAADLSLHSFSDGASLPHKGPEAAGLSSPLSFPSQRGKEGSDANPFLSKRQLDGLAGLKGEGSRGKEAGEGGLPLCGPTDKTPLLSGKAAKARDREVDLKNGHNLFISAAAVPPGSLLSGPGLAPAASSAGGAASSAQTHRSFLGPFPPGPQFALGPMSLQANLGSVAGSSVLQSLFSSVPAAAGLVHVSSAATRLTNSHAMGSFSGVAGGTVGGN

Regarding `Cc1cc2ccc(NC3=NC(=O)CN3)cc2n1-c1cccnc1Cl`, in [1], the IC50 (usually the point on the concentration scale where inhibition reaches its midpoint) stood at 4100 nM.
Take `CNc1ccnc(Nc2ccc3cc(C)n(-c4ccccc4Oc4ccccc4)c3c2)n1`: the IC50 in [1] was found to be 150 nM.
Still for that read-out and setting: as for `CNc1ccnc(Nc2ccc3cc(C)n(-c4cc(-c5c(C)ccn(C)c5=O)cnc4Cl)c3c2)n1`, the figure is 10 nM.
Turning to `O=C(Cn1nnnc1-c1ccccc1Cl)NNC(=O)Nc1ccc2ccn(-c3ccccc3Cl)c2c1`, the permeability entry in data set [2] is listed as “Impermeable”. Also, the IC50 in [1] amounted to 20 nM.
`Cc1cc2ccc(Nc3nc(=O)cc[nH]3)cc2n1-c1cccnc1Cl`: the IC50 in data set [1] is 1100 nM.
Same read-out and setting: then `CNc1ccnc(Nc2ccc3cc(C)n(-c4cccnc4Cl)c3c2)n1`, with 280 nM.
Turning to `CCNC(=O)Nc1ccc2ccn(-c3ccccc3Cl)c2c1`, the IC50 in data set [1] was found to be 40000 nM.
On to `O=C(Cn1nnc(COc2ccccc2Cl)n1)NNC(=O)Nc1ccc(Cl)cc1`, for which the IC50 in data set [1] came out at 14000 nM.
Turning to `CNc1ccnc(Nc2ccc3cc(C)n(-c4ccccc4Oc4cnc5c(c4)ncn5C)c3c2)n1`, the IC50 was 340 nM in data set [3], 128 nM with MV4-11, 0.4 nM in data set [1] and 16 nM in data set [4]. In addition, the Ki – broadly, a dissociation constant, usually derived from enzyme kinetics or from competition with a known ligand – in [1] worked out at 0.08 nM.
For the compound `Cc1cc2ccc(Nc3cccnn3)cc2n1-c1cccnc1Cl`, the IC50 in data set [1] was 28000 nM.
Take `Cc1cc2ccc(Nc3nccc(N)n3)cc2n1-c1cccnc1Cl`: in data set [1], the IC50 is 4300 nM.
On the same count and under the same terms, as for `O=C(Cn1nnnc1COc1ccccc1Cl)NNC(=O)Nc1ccc(Cl)cc1`, the figure is 4400 nM.
Consider `CNc1ccnc(Nc2ccc3sc(Cl)c(-c4cc(-c5c(C)ncn(C)c5=O)cnc4Cl)c3c2)n1`, for which the AUC(0-inf) – broadly, total exposure, with the tail of the curve extrapolated – in data set [5] was found to be 2.37 µM·h; in data set [11], 0.396 µM·h. The IC50 in data set [3] came to 384 nM; with MV4-11, 85 nM; in [1], 1.4 nM; in [4] it was 23 nM. In data set [6], the Drug uptake result is reported as “Active”. Moreover, the Vd (usually a proportionality between amount in the body and measured concentration, not a real space) in [7] was 10 L/kg. Further, the permeability result in data set [2] is on record as “Permeable”. Further, the half-life (in general, how long it takes for the measured level to halve) in data set [8] is 102 min. In data set [9], the Cmax (in general, the peak of the concentration-time curve) turned out to be 225 nM. Moreover, the clearance – broadly, the rate of elimination divided by the concentration – in [10] came out at 84 mL/min/kg. In [1], the Ki was found to be 0.36 nM. The Tmax (usually the time from dosing to the highest level) in data set [12] is 3.5 h. The bioavailability (in general, dose-corrected exposure relative to a reference, in per cent) in data set [13] worked out at 40%.
